Assay results: ChEMBL document CHEMBL1134480, “Antiplasmodial activity and cytotoxicity of bis-, tris-, and tetraquinolines with linear or cyclic amino linkers” (J Med Chem, 2001)

Tests used:
MRC5 [1] = test: Cytotoxicity against MRC-5 cells at concentration 1 uM; type: functional; conditions: Homo sapiens
How it was run: (§1)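 MRC-5 human embryonic lung diploid cells were seeded at 5000 per well. After 24 h the cells were washed and exposed to 2-fold drug dilutions in RPMI + 5% FCS, with final DMSO below 0.5%. Incubation was 7 days at 37 °C in 5% CO2. Viability was read by MTT absorbance at 540 nm.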

MRC5 [2] = test: Cytotoxicity against MRC-5 cells at concentration 32 uM; type: functional; conditions: Homo sapiens; how it was run: as §1
MRC5 [3] = test: Cytotoxicity against MRC-5 cells at concentration 0.5 uM; type: functional; conditions: Homo sapiens; how it was run: as §1
MRC5 [4] = test: Cytotoxicity against MRC-5 cells at concentration 8 uM; type: functional; conditions: Homo sapiens; how it was run: as §1
[5] = In vitro cytotoxicity against mouse peritoneal macrophages at concentration 32 uM; Toxic; type: toxicity
[6] = In vitro cytotoxicity against mouse peritoneal macrophages at concentration 8 uM; Toxic; type: toxicity
Mus musculus [7] = species: Mus musculus; test: In vitro cytotoxic activity against mouse peritoneal macrophages at a concentration 2 uM; Non-toxic; type: functional
Plasmodium falciparum [8] = test: In vitro growth inhibition of Plasmodium falciparum FcB1R; type: functional, organism-based
How it was run: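 Asynchronous P. falciparum cultures were grown in human erythrocytes at 0.5% parasitemia and 1% hematocrit. They were exposed to serial drug dilutions, with DMSO ≤0.1%, for 24 h at 37 °C before adding 0.5 µCi [3H]hypoxanthine per well. Inhibition was measured as incorporated radioactivity versus drug-free controls on the same plate. IC50 came from concentration–response curves, reported as mean ± SD of three independent experiments; FcB1R used several experiments.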

[9] = In vitro cytotoxic activity against mouse peritoneal macrophages at a concentration 32 uM; Toxic; type: toxicity
[10] = In vitro cytotoxic activity against mouse peritoneal macrophages at a concentration 8 uM; Toxic; type: toxicity
Plasmodium falciparum [11] = test: (§2) In vitro growth inhibition of Plasmodium falciparum W2; type: functional, organism-based
How it was run: (§3)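 Asynchronous P. falciparum cultures in human erythrocytes (0.5% parasitemia, 1% final hematocrit) exposed to serially diluted drug for 24 h at 37 °C, then pulsed with 0.5 µCi [³H]hypoxanthine per well. Inhibition from incorporated radioactivity versus drug-free control on the same plate; IC50 from concentration-response curve; mean ± SD of three independent experiments. DMSO ≤0.1% final.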

Plasmodium falciparum [12] = test: In vitro growth inhibition of Plasmodium falciparum D6; type: functional, organism-based; how it was run: as §3
Plasmodium falciparum [13] = test: (§4) In vitro growth inhibition of Plasmodium falciparum F32; type: functional, organism-based; how it was run: as §3
Mus musculus [14] = species: Mus musculus; test: In vitro cytotoxic activity against mouse peritoneal macrophages at a concentration 8 uM; Non-toxic; type: functional
[15] = In vitro cytotoxic activity against mouse peritoneal macrophages at concentration 32 uM; Toxic; type: toxicity
[16] = Inhibition of haem polymerization
How it was run: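 Insoluble FcB1R trophozoite material (~4 × 10^7 parasites) was mixed with 0.3 mM bovine haematin in 60 mM sodium acetate, pH 5, plus drug at varied concentrations and 1% DMSO, then incubated 4 h at 37 °C. The washed pellet was treated with SDS, and polymerized haem was dissolved in NaOH and read at 404 nm. Values were corrected for endogenous haemozoin to give IC50. Data are the mean of two independent experiments, each run in duplicate.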

Plasmodium falciparum [17] = test: as §2; type: functional, organism-based; remark: listed apart in the source
Plasmodium falciparum [18] = test: as §4; type: functional, organism-based; remark: listed apart in the source

| SMILES | cytotoxicity at 1 µM (MRC5 [1]) | cytotoxicity at 32 µM (MRC5 [2]) | cytotoxicity at 0.5 µM (MRC5 [3]) | cytotoxicity at 8 µM (MRC5 [4]) | Cytotoxicity [5] | Cytotoxicity [6] | Cytotoxicity (Mus musculus [7]) | IC50 (Plasmodium falciparum [8]) | Cytotoxicity [9] | Cytotoxicity [10] | IC50 (Plasmodium falciparum [11]) | IC50 (Plasmodium falciparum [12]) | IC50 (Plasmodium falciparum [13]) | Cytotoxicity (Mus musculus [14]) | Cytotoxicity [15] | IC50 [16] | IC50 (Plasmodium falciparum [17]) | IC50 (Plasmodium falciparum [18]) |
| --- | --- | --- | --- | --- | --- | --- | --- | --- | --- | --- | --- | --- | --- | --- | --- | --- | --- | --- |
| Clc1ccc2c(NCCCCNCCCNc3ccnc4cc(Cl)ccc34)ccnc2c1 | 0% | 100% | 0% | 100% | Toxic | Toxic | Not toxic | 57 nM |  |  |  |  |  |  |  |  |  |  |
| O=C(CCN1CCCCC1)N1CCN(c2ccnc3cc(Cl)ccc23)CCN(c2ccnc3cc(Cl)ccc23)CC1 | 0% | 91% | 0% | 87% |  |  | Not toxic | 38.6 nM | Toxic | Toxic | 50.2 nM | 18.9 nM | 16.1 nM |  |  |  |  |  |
| Clc1ccc2c(N3CCCNCCN(c4ccnc5cc(Cl)ccc45)CCCNCC3)ccnc2c1 | 0% | 98% | 0% | 0% |  |  | Not toxic | > 1000 nM |  |  |  |  |  | Not toxic | Toxic |  |  |  |
| Clc1ccc2c(N3CCNCCN(c4ccnc5cc(Cl)ccc45)CC3)ccnc2c1 | 0% | 0% | 0% | 0% |  |  | Not toxic |  |  |  |  | 74.5 nM |  | Not toxic |  | 170000 nM | 170 nM | 64.6 nM |
